Calls of active or inactive are those of the source.
Tests used:
[1] = tested on: Enterococcus faecalis; assay: Antibacterial activity against Enterococcus faecalis ATCC 29212 assessed as reduction in bacterial growth after 18 hrs by microbroth dilution method; assay type: functional
In short: (§1)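 CLSI microbroth dilution in MHB. Overnight cultures were adjusted to 0.5 McFarland in saline, diluted 1:50, and inoculated at about 5 × 10^5 CFU/mL. Agents were 2-fold serially diluted and incubated 18 h at 37 °C. MIC is the lowest concentration without visible turbidity, confirmed by absorbance at 590 nm. Medium with and without cells served as controls.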

[2] = tested on: Escherichia coli; assay: Potentiation of piperacilin-induced antibiotic activity against Escherichia coli ATCC 25922 assessed as MIC fold reduction at 8 ug/ml after 18 hrs by microbroth dilution method; assay type: functional; details: dose 8 µg/ml
[3] = tested on: Pseudomonas aeruginosa; assay: Potentiation of rifampicin-induced antibiotic activity against Pseudomonas aeruginosa PAO1 assessed as MIC fold reduction at 8 ug/ml after 18 hrs by microbroth dilution method; assay type: functional; details: dose 8 µg/ml
[4] = tested on: Pseudomonas aeruginosa; assay: Antibacterial activity against MDR clinical isolate Pseudomonas aeruginosa PA101885 assessed as potentiation of cefiderocol antibacterial activity by measuring FIC index after 18 hrs by microbroth dilution method; assay type: functional
In short: (§2)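 Checkerboard in MHB. Cefiderocol was 2-fold serially diluted along one axis and the adjuvant along the other. Inoculum was prepared from 0.5 McFarland saline suspensions diluted 1:50 in MHB, giving about 5 × 10^5 CFU/mL final. Plates ran 18 h at 37 °C, with turbidity confirmed at 590 nm. FIC = combination MIC ÷ MIC alone for each agent, and FIC index = sum of both. Interpretation: ≤0.5 synergy, >0.5–4 additive, >4 antagonism.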

[5] = tested on: Escherichia coli; assay: Potentiation of minocycline-induced antibiotic activity against Escherichia coli ATCC 25922 assessed as MIC fold reduction at 8 ug/ml after 18 hrs by microbroth dilution method; assay type: functional; details: dose 8 µg/ml
In short: (§3)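 Adjuvant held at a fixed 8 μg/mL while the antibiotic was 2-fold serially diluted in Mueller-Hinton broth (MHB), per CLSI microbroth dilution. Overnight cultures were adjusted in saline to 0.5 McFarland, then diluted 1:50 in MHB to about 5 × 10^5 CFU/mL final, and incubated 18 h at 37 °C. MIC was the lowest concentration with no visible turbidity, confirmed at 590 nm. Fold potentiation = MIC alone / MIC with adjuvant.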

[6] = tested on: Escherichia coli; assay: Potentiation of tobramycin-induced antibiotic activity against Escherichia coli ATCC 25922 assessed as MIC fold reduction at 8 ug/ml after 18 hrs by microbroth dilution method; assay type: functional; details: dose 8 µg/ml
[7] = tested on: Escherichia coli; assay: Potentiation of cindamycin-induced antibiotic activity against Escherichia coli ATCC 25922 assessed as MIC fold reduction at 8 ug/ml after 18 hrs by microbroth dilution method; assay type: functional; details: dose 8 µg/ml; in short: as §3
[8] = tested on: Pseudomonas aeruginosa; assay: Antibacterial activity against MDR clinical isolate Pseudomonas aeruginosa PA262 assessed as reduction in bacterial growth after 18 hrs by microbroth dilution method; assay type: functional
In short: (§4)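 CLSI broth microdilution. Overnight cultures were adjusted in saline to 0.5 McFarland, diluted 1:50 in Mueller-Hinton broth (MHB), and inoculated at about 5 × 10^5 CFU/mL. Agents were 2-fold serially diluted in MHB, mixed 1:1 with inoculum, and held at 37 °C for 18 h. MIC was the lowest concentration with no visible turbidity, confirmed at 590 nm.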

[9] = tested on: Escherichia coli; assay: Potentiation of linezolid-induced antibiotic activity against Escherichia coli ATCC 25922 assessed as MIC fold reduction at 8 ug/ml after 18 hrs by microbroth dilution method; assay type: functional; details: dose 8 µg/ml; in short: as §3
[10] = tested on: Pseudomonas aeruginosa; assay: Antibacterial activity against MDR clinical isolate Pseudomonas aeruginosa PA260 assessed as reduction in bacterial growth after 18 hrs by microbroth dilution method; assay type: functional; in short: as §4
[11] = tested on: Acinetobacter baumannii; assay: Antibacterial activity against Acinetobacter baumannii AB92247 assessed as potentiation of cefiderocol antibacterial activity by measuring FIC after 18 hrs by microbroth dilution method; assay type: functional
In short: (§5)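 Checkerboard in Mueller-Hinton broth: cefiderocol 2-fold diluted on one axis, adjuvant 2-fold on the other. Overnight cultures were adjusted to 0.5 McFarland in saline, diluted 1:50 in MHB, and inoculated at about 5 × 10^5 CFU/mL. Incubation was 18 h at 37 °C. Turbidity was read visually and confirmed at 590 nm. FIC index = FIC of antibiotic + FIC of adjuvant; ≤0.5 synergy, >4 antagonism.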

[12] = tested on: Klebsiella pneumoniae; assay: Antibacterial activity against Klebsiella pneumoniae KP113250 assessed as reduction in bacterial growth after 18 hrs in presence of cefiderocol by microbroth dilution method; assay type: functional; in short: as §5
[13] = tested on: Acinetobacter baumannii; assay: Potentiation of aztreonam-induced antibiotic activity against Acinetobacter baumannii ATCC 17978 assessed as MIC fold reduction at 8 ug/ml after 18 hrs by microbroth dilution method; assay type: functional; details: dose 8 µg/ml
In short: (§6)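 Initial screen in MHB using a fixed 8 μg mL−1 of adjuvant combined with each antibiotic under 2-fold dilution. Broth microdilution used about 5 × 10^5 CFU/mL at 37 °C for 18 h, with visible turbidity read and confirmed at 590 nm. Fold-potentiation = antibiotic MIC alone ÷ antibiotic MIC with adjuvant.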

[14] = tested on: Pseudomonas aeruginosa; assay: Potentiation of cefiderocol-induced antibiotic activity against MDR clinical isolate Pseudomonas aeruginosa PA260 assessed as MIC fold reduction at 8 ug/ml after 18 hrs by microbroth dilution method; assay type: functional, organism-based; details: dose 8.0 µg/ml; in short: as §6
[15] = tested on: Enterobacter cloacae; assay: Antibacterial activity against Enterobacter cloacae 118564 assessed as reduction in bacterial growth after 18 hrs in presence of cefiderocol by microbroth dilution method; assay type: functional; in short: as §5
[16] = tested on: Pseudomonas aeruginosa; assay: Antibacterial activity against colistin-resistant clinical isolate Pseudomonas aeruginosa PA91433 assessed as potentiation of cefiderocol antibacterial activity by measuring FIC index after 18 hrs by microbroth dilution method; assay type: functional
In short: (§7)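 Checkerboard in MHB (iron-replete, not iron-depleted CAMHB). Cefiderocol was 2-fold serially diluted along one axis and the adjuvant along the other. Inoculum was 0.5 McFarland diluted 1:50, about 5 × 10^5 CFU/mL final. Incubation was 18 h at 37 °C, with turbidity read visually and confirmed at 590 nm. FIC was the MIC in combination over the MIC alone for each agent, and the FIC index was their sum. Cut-offs were ≤0.5 synergy, >0.5–4 additive, >4 antagonism.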

[17] = tested on: Pseudomonas aeruginosa; assay: Antibacterial activity against […] Pseudomonas aeruginosa PAO1 assessed as potentiation of cefiderocol antibacterial activity by measuring FIC index after 18 hrs by microbroth dilution method; assay type: functional; in short: as §2
[18] = tested on: Enterobacter cloacae; assay: Antibacterial activity against Enterobacter cloacae 121187 assessed as reduction in bacterial growth after 18 hrs by microbroth dilution method; assay type: functional; in short: as §1
[19] = tested on: Pseudomonas aeruginosa; assay: Potentiation of colistin-induced antibiotic activity against Pseudomonas aeruginosa PAO1 assessed as MIC fold reduction at 8 ug/ml after 18 hrs by microbroth dilution method; assay type: functional; details: dose 8 µg/ml; in short: as §3
[20] = tested on: Acinetobacter baumannii; assay: Antibacterial activity against Acinetobacter baumannii LAC-4 assessed as reduction in bacterial growth after 18 hrs by microbroth dilution method; assay type: functional; in short: as §1
[21] = tested on: Escherichia coli; assay: Antibacterial activity against Escherichia coli 94474 assessed as reduction in bacterial growth after 18 hrs in presence of cefiderocol by microbroth dilution method; assay type: functional; in short: as §5
[22] = tested on: Pseudomonas aeruginosa; assay: Potentiation of novobiocin-induced antibiotic activity against Pseudomonas aeruginosa PAO1 assessed as MIC fold reduction at 8 ug/ml after 18 hrs by microbroth dilution method; assay type: functional; details: dose 8 µg/ml
[23] = tested on: Pseudomonas aeruginosa; assay: Potentiation of chloamphenicol-induced antibiotic activity against Pseudomonas aeruginosa PAO1 assessed as MIC fold reduction at 8 ug/ml after 18 hrs by microbroth dilution method; assay type: functional; details: dose 8 µg/ml; in short: as §3
[24] = tested on: Pseudomonas aeruginosa; assay: Antibacterial activity against MDR clinical isolate Pseudomonas aeruginosa PA264 assessed as potentiation of cefiderocol antibacterial activity by measuring FIC index after 18 hrs by microbroth dilution method; assay type: functional; in short: as §7

**Q.** What does the source list for `NC[C@H]1O[C@H](O[C@H]2[C@H](OCCCCc3cn(-c4ccc(NC(=O)c5cc(Cl)ccc5O)cc4)nn3)[C@@H](O[C@H]3O[C@H](CO)[C@@H](O)[C@H](N)[C@H]3O)[C@H](N)C[C@@H]2N)[C@H](N)C[C@@H]1O`?
**A.** MIC [1]: > 128 µg/mL; fold change (FC) [2]: 4; fold change (FC) [3]: 4; FIC [4]: 0.017; fold change (FC) [5]: 4; fold change (FC) [6]: 4; fold change (FC) [7]: 4; MIC [8]: > 128 µg/mL; fold change (FC) [9]: 4; MIC [10]: > 128 µg/mL; FIC [11]: 0.5; MIC [12]: 4 µg/mL; fold change (FC) [13]: 4; Activity [14]: Active; MIC [15]: 0.25 µg/mL; FIC [16]: 0.016; FIC [17]: 0.258; MIC [18]: > 128 µg/mL; fold change (FC) [19]: 4; MIC [20]: > 128 µg/mL; MIC [21]: 8 µg/mL; fold change (FC) [22]: 4; fold change (FC) [23]: 4; FIC [24]: 0.125
